Measured values published in ChEMBL document CHEMBL1156122, “Protein tyrosine phosphatase 1B inhibitors isolated from Morus bombycis” (Bioorg Med Chem Lett, 2009).

Experiments:
[1] = substrate: CC(C)=CCC/C(C)=C\CC/C(C)=C\Cc1c(O)cc(O)cc1-c1cc2ccc(O)cc2o1; test: (§1) Activity at human recombinant PTP1B
Method in brief: (§2)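 Recombinant human PTP1B (0.1 μg) incubated with 2 mM p-NPP in 50 mM citrate pH 6.0, 0.1 M NaCl, 1 mM EDTA, 1 mM DTT, with or without inhibitor. Incubation 37 °C for 30 min, stopped with 10 M NaOH. p-Nitrophenol read by absorbance at 405 nm, corrected for nonenzymatic p-NPP hydrolysis without enzyme. Values are mean ± SD of triplicates.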

[2] = substrate: CC(C)=CCC/C(C)=C/Cc1c(O)ccc2cc(-c3cc(O)cc(O)c3CC=C(C)C)oc12; test: as §1; method in brief: as §2
[3] = substrate: CC(C)=CCC/C(C)=C/Cc1c(O)cc(O)cc1-c1cc2ccc(O)cc2o1; test: as §1; method in brief: as §2
[4] = substrate: CC(C)=CCc1c(O)cc(C(=O)[C@H]2[C@@H](c3c(O)ccc(C(=O)/C=C/c4ccc(O)cc4O)c3O)C=C(C)C[C@@H]2c2ccc(O)cc2O)cc1O; test: as §1; method in brief: as §2
[5] = substrate: CC(C)=CCc1c(O)cc(C(=O)[C@H]2[C@@H](c3c(O)ccc(C(=O)/C=C/c4ccc(O)cc4)c3O)C=C(C)C[C@@H]2c2ccc(O)cc2O)cc1O; test: as §1; method in brief: as §2
[6] = substrate: CC(C)=CCc1c(O)cc(C(=O)[C@H]2[C@@H](c3c(O)ccc(C(=O)/C=C/c4ccc(O)cc4)c3O)C=C(C)C[C@@H]2c2ccc(O)cc2)cc1O; test: as §1; method in brief: as §2

B1: Tyrosine-protein phosphatase non-receptor type 1 (Homo sapiens), P18031 (protein)
chain: MEMEKEFEQIDKSGSWAAIYQDIRHEASDFPCRVAKLPKNKNRNRYRDVSPFDHSRIKLHQEDNDYINASLIKMEEAQRSYILTQGPLPNTCGHFWEMVWEQKSRGVVMLNRVMEKGSLKCAQYWPQKEEKEMIFEDTNLKLTLISEDIKSYYTVRQLELENLTTQETREILHFHYTTWPDFGVPESPASFLNFLFKVRESGSLSPEHGPVVVHCSAGIGRSGTFCLADTCLLLMDKRKDPSSVDIKKVLLEMRKFRMGLIQTADQLRFSYLAVIEGAKFIMGDSSVQDQWKELSHEDLEPPPEHIPPPPRPPKRILEPHNGKCREFFPNHQWVKEETQEDKDCPIKEEKGSPLNAAPYGIESMSQDTEVRSRVVGGSLRGAQAASPAKGEPSLPEKDEDHALSYWKPFLVNMCVATVLTAGAYLCYRFLFNSNT
Km [1]: 3170 µM
Vmax [1]: 5.49 µM/min
Km [2]: 2080 µM
Vmax [2]: 5.78 µM/min
Km [3]: 1250 µM
Vmax [3]: 6.58 µM/min
Km [4]: 2810 µM
Vmax [4]: 5.41 µM/min
Km [5]: 1640 µM
Vmax [5]: 5.95 µM/min
Km [6]: 1190 µM
Vmax [6]: 6.71 µM/min
